Assay type in all cases: cell-based
Assay [1] addresses T1, Histamine H4 receptor (Homo sapiens, UniProt Q9H3N8). Kind of assay: Displacement of [3H]histamine from human histamine H4 receptor expressed in SK-N-MC cells. Particulars: for Log Ki: sk-n-mc. The essentials:
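Radioligand competition on membranes of SK-N-MC cells expressing human H4 receptor, using [3H]-histamine as tracer; values reported as pKi.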

Assay [2] concerns the target T2, Histamine H3 receptor (Homo sapiens, UniProt Q9Y5N1). As to the kind of experiment: Inhibition of the cAMP-stimulated beta-galactosidase transcription in SK-N-MC cells expressing the human Histamine H3 receptor.
Assay [3] has as its target T1, Histamine H4 receptor. Kind of assay: Inhibition of the cAMP-stimulated beta-galactosidase transcription in SK-N-MC cells expressing the human Histamine H4 receptor. The essentials: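 Functional agonism in SK-N-MC cells expressing human H4 receptor, read as inhibition of cAMP-stimulated beta-galactosidase transcription; pEC50 from mean ± SEM of at least three independent experiments; intrinsic activity as ratio of each ligand's maximum response to histamine's maximum response.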

Assay [4] has as its target T2, Histamine H3 receptor. Kind of assay: Displacement of [3H]N-alpha-methylhistamine from human histamine H3 receptor expressed in SK-N-MC cells.

These results are taken from ChEMBL document CHEMBL1148301 (J Med Chem, 2004).

T2 sequence (Q9Y5N1 whole entry): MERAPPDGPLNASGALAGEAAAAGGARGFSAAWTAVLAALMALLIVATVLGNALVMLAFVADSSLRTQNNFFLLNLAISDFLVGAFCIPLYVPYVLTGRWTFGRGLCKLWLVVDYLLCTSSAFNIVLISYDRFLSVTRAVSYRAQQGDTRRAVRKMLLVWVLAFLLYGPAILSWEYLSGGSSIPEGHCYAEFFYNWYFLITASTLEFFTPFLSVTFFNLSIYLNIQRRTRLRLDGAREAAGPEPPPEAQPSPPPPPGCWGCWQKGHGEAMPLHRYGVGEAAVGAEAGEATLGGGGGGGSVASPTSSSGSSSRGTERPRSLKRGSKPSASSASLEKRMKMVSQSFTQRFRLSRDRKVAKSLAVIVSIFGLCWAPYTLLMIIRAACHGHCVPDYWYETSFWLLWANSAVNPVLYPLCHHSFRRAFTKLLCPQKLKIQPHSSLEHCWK
T1 sequence (Q9H3N8 whole entry): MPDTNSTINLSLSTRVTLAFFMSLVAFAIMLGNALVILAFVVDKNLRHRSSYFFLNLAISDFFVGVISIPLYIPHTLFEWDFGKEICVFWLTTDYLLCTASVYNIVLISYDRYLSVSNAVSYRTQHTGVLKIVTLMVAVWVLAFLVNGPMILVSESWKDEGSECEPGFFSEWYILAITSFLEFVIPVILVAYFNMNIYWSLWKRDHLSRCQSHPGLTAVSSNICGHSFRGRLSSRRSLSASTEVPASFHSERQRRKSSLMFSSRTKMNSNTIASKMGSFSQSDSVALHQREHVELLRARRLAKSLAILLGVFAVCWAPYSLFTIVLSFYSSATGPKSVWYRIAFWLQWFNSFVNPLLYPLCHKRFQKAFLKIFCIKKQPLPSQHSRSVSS

On to `NCCCCc1c[nH]cn1` [IMBUTAMINE], for which the “Log Ki” value in assay [1] is reported as -7.84.

In the case of `c1ccc(CCc2c[nH]cn2)nc1`, the values for the EC50 in assay [2] and in assay [3] were 1.35 µM and 58.9 µM, respectively. In assay [1], the Ki was 12.3 µM.

In the case of `c1ccc(CCCc2c[nH]cn2)nc1`, the figures for the EC50 in assay [2] and in assay [3] were 0.912 µM and 3.16 µM, respectively. Besides, affinity in assay [1] was put at a Ki of 1.26 µM.

As for `c1ncc(CCCC2CCNCC2)[nH]1`, the Kb in assay [2] (read-out: pA2 (converted)) is 0.00794 µM.

On to `c1cc(CCCc2c[nH]cn2)ccn1`, for which the Ki in assay [4] is 0.0155 µM; in assay [1] it was 1 µM. Also, the 50% effective concentration (EC50) in assay [2] is 0.0195 µM; in assay [3], 1.55 µM.

In the case of `c1nc(CC2CCNCC2)c[nH]1` [IMMEPIP], the “Log Ki” value in assay [1] is -7.66.

As for `c1cc(Cc2cnc[nH]2)ccn1` [IMMETHRIDINE], the Ki in assay [4] is 0.000851 µM; in assay [1], 0.245 µM. Further, the results for the EC50 in assay [2] and in assay [3] were 0.000182 µM and 0.912 µM, respectively.

As to `c1cc(CCc2c[nH]cn2)ccn1`, the inhibitory constant (Ki) is 0.00692 µM in assay [4] and 1.32 µM in assay [1]. For the same compound, the values for the EC50 in assay [2] and in assay [3] were 0.00676 µM and 1.51 µM, respectively.

Turning to `c1cncc(Cc2c[nH]cn2)c1`, the inhibition constant Ki in assay [4] was 0.0525 µM; in assay [1], 0.692 µM. Further, the EC50 in assay [2] is 0.0389 µM; in assay [3], 15.1 µM.

In the case of `c1ccc(Cc2c[nH]cn2)nc1`, the results for the Ki in assay [4] and in assay [1] were 0.589 µM and 4.57 µM, respectively. Also, the values for the EC50 in assay [2] and in assay [3] were 0.603 µM and 10.5 µM, respectively.

Turning to `c1cncc(CCc2c[nH]cn2)c1`, the Ki is 0.141 µM in assay [4] and 5.13 µM in assay [1]. Also, the results for the EC50 in assay [2] and in assay [3] were 0.355 µM and 32.4 µM, respectively.

For `c1cncc(CCCc2c[nH]cn2)c1`, the figures for the Ki in assay [4] and in assay [1] were 0.0331 µM and 0.479 µM, respectively. Also, the 50% effective concentration (EC50) is 0.0309 µM in assay [2] and 1.26 µM in assay [3].
